Measured values of several laboratories.
Lines come from different studies, so protocols differ.
Organism: Staphylococcus aureus
Read-out: microbial growth

For `COC(=O)c1cc(-c2ccc(OC)c(NC(=O)Nc3ccc(Cl)c(Cl)c3)c2)on1`, the MIC was > 64 µg/mL (broth dilution; ATCC29213).
The MIC of `CC1(C)CC[C@]2(C(=O)O)CC[C@]3(C)C(=CC[C@@H]4[C@@]5(C)CC[C@H](O)C(C)(C)[C@@H]5CC[C@]43C)[C@@H]2C1` is reported as 256 µg/mL (252).
With `CN[C@H](CC(C)C)C(=O)N[C@H]1C(=O)N[C@@H](CC(N)=O)C(=O)N[C@H]2C(=O)N[C@H]3C(=O)N[C@H](C(=O)N[C@H](C(=O)O)c4cc(O)cc(O)c4-c4cc3ccc4O)[C@H](O)c3ccc(c(Cl)c3)Oc3cc2cc(c3O[C@@H]2O[C@H](CO)[C@@H](O)[C@H](O)[C@H]2O[C@H]2C[C@](C)(N)[C@H](O)[C@H](C)O2)Oc2ccc(cc2Cl)[C@H]1O` the MIC was > 16 µg/mL (VRSA; drug-resistant strain).
`COc1cccc(OC)c1C(=O)N[C@@H]1C(=O)N2[C@@H]1SC(C)(C)[C@@H]2C(=O)O` has an MIC of > 64 µg/mL (ATCCBAA41; drug-resistant strain, clinical isolate).
`COC(=O)c1cc(-c2cccc(NC(=O)Nc3cccc(C#N)c3)c2)on1` has an MIC of > 64 µg/mL (broth dilution; ATCC29213).
`COC[C@H]1OC(=O)c2coc3c2[C@@]1(C)C1=C(C3=O)[C@@H]2CCC(=O)[C@@]2(C)C[C@H]1OC(C)=O` has an MIC of > 30 µM (NCTC8325).
`NC[C@H]1O[C@H](O[C@H]2[C@H](O)[C@@H](O[C@H]3O[C@H](CO)[C@@H](O)[C@H](N)[C@H]3O)[C@H](N)C[C@@H]2N)[C@H](O)[C@@H](O)[C@@H]1O` gave an MIC of 256 µg/mL (USA300).
With `CCC(CC)c1cc(CCN2CCCN(Cc3ccc(C(F)(F)F)cc3)CC2)nc(-c2ccncc2)n1` the MIC was 4 µg/mL (ATCCBAA1717; drug-resistant strain, clinical isolate).
`CSc1ccc(-c2nc3ccc(C)cc3n2Cc2ccccc2)cc1` has an MIC of 256 µg/mL (broth dilution; ATCC43300 MRSA; drug-resistant strain).
`CCCCCCCC/C=C\CCCCCCCC(=O)C(F)(F)P(=O)(O)O` gave an MIC of > 200 µg/mL (ATCC33591 MRSA; drug-resistant strain).
`COC(=O)c1cc(-c2cccc(NC(=O)Nc3cccc(C(F)(F)F)c3)c2)on1` has an MIC of > 64 µg/mL (broth dilution; ATCC29213).
`O=C(CCCCC1CCCCC1)NP(=O)(O)O` has an MIC of > 200 µg/mL (ATCC33591 MRSA; drug-resistant strain).
`Cc1ccc2[nH]c3c(c2c1)CCCC3NCCc1ccc(Br)cc1` (centres unmarked) gave an MIC of 4 µg/mL (broth dilution; MRSA USA300).
The MIC of `CO[C@H]1/C=C/O[C@@]2(C)Oc3c(C)c(O)c4c(O)c(c(/C=N/N5CCN(C)CC5)c(O)c4c3C2=O)NC(=O)/C(C)=C\C=C\[C@H](C)[C@H](O)[C@@H](C)[C@@H](O)[C@@H](C)[C@H](OC(C)=O)[C@@H]1C` is reported as 0.12 µg/mL (NEWMAN).
`Clc1ccc(-c2nc3ccccc3[nH]2)c(Cl)c1` gave an MIC of 256 µg/mL (broth dilution; ATCC43300 MRSA; drug-resistant strain).
With `COc1cc(Cc2cnc(N)nc2N)cc(OC)c1OC` the MIC was ~16.6 µM (broth dilution).
`COC(=O)c1cc(-c2cccc(NC(=O)NCc3ccccc3)c2)on1` gave an MIC of > 64 µg/mL (broth dilution; ATCC29213).
The MIC of `Clc1ccc(-c2nc3ccccc3n2Cc2ccccc2)cc1Cl` is reported as 16 µg/mL (broth dilution; ATCC43300 MRSA; drug-resistant strain).
`O=[N+]([O-])c1ccc(-c2nc3cc(F)ccc3[nH]2)o1` gave an MIC of 4 µg/mL (broth dilution; ATCC700699 MRSA; drug-resistant strain).
`COC(=O)c1cc(-c2cccc(NC(=O)Nc3ccc(C)cc3)c2)on1` has an MIC of > 64 µg/mL (broth dilution; ATCC29213).
`CC[C@H]1OC(=O)[C@H](C)[C@@H](O[C@H]2C[C@@](C)(OC)[C@@H](O)[C@H](C)O2)[C@H](C)[C@@H](O[C@@H]2O[C@H](C)C[C@H](N(C)C)[C@H]2O)[C@](C)(O)C[C@@H](C)C(=O)[C@H](C)[C@@H](O)[C@]1(C)O` has an MIC of 32 µg/mL (USA300).
`CN[C@H](CC(C)C)C(=O)N[C@H]1C(=O)N[C@@H](CC(N)=O)C(=O)N[C@H]2C(=O)N[C@H]3C(=O)N[C@H](C(=O)N[C@H](C(=O)O)c4cc(O)cc(O)c4-c4cc3ccc4O)[C@H](O)c3ccc(c(Cl)c3)Oc3cc2cc(c3O[C@@H]2O[C@H](CO)[C@@H](O)[C@H](O)[C@H]2O[C@H]2C[C@](C)(N)[C@H](O)[C@H](C)O2)Oc2ccc(cc2Cl)[C@H]1O` has an MIC of 1 µg/mL (broth dilution; ATCCBAA41; drug-resistant strain).
The MIC of `CN[C@H](CC(C)C)C(=O)N[C@H]1C(=O)N[C@@H](CC(N)=O)C(=O)N[C@H]2C(=O)N[C@H]3C(=O)N[C@H](C(=O)N[C@H](C(=O)O)c4cc(O)cc(O)c4-c4cc3ccc4O)[C@H](O)c3ccc(c(Cl)c3)Oc3cc2cc(c3O[C@@H]2O[C@H](CO)[C@@H](O)[C@H](O)[C@H]2O[C@H]2C[C@](C)(N)[C@H](O)[C@H](C)O2)Oc2ccc(cc2Cl)[C@H]1O` is reported as 1 µg/mL (USA300).
The MIC of `Cc1ccc2[nH]c3c(c2c1)CCCC3NCCc1ccc(O)cc1` (centres unmarked) is reported as 16 µg/mL (broth dilution; ATCC29213).
`CCCCCCCC(=O)CP(=O)(O)O` gave an MIC of 200 µg/mL (ATCC33591 MRSA; drug-resistant strain).
`CC(=O)O[C@H]1C[C@@]2(C)[C@@H](C[C@@H](O)[C@H]3[C@@]4(C)CC[C@@H](O)[C@@H](C)[C@@H]4CC[C@@]32C)/C1=C(\CCC=C(C)C)C(=O)O` has an MIC of 8 µg/mL (ATCCBAA1721).
`CCCCCC/C=C\CCCCCCCCCC(=O)NP(=O)(O)O` gave an MIC of 200 µg/mL (ATCC33591 MRSA; drug-resistant strain).
The MIC of `Oc1ccccc1-c1nc2ccccc2[nH]1` is reported as 256 µg/mL (broth dilution; ATCC43300 MRSA; drug-resistant strain).
For `CN[C@H](CC(C)C)C(=O)N[C@H]1C(=O)N[C@@H](CC(N)=O)C(=O)N[C@H]2C(=O)N[C@H]3C(=O)N[C@H](C(=O)N[C@H](C(=O)O)c4cc(O)cc(O)c4-c4cc3ccc4O)[C@H](O)c3ccc(c(Cl)c3)Oc3cc2cc(c3O[C@@H]2O[C@H](CO)[C@@H](O)[C@H](O)[C@H]2O[C@H]2C[C@](C)(N)[C@H](O)[C@H](C)O2)Oc2ccc(cc2Cl)[C@H]1O`, the MIC was 1.56 µg/mL (ATCC33591; drug-resistant strain).
The MIC of `COC(=O)c1cc(-c2cccc(NC(=O)Nc3ccc(Cl)cc3Cl)c2)on1` is reported as > 64 µg/mL (broth dilution; ATCC29213).
`Cc1cc(Cl)ccc1-c1ccc(/C=C2\SC(=S)N(CC(=O)O)C2=O)o1` gave an MIC of 8 to 64 µg/mL (broth dilution; MRSA USA300; drug-resistant strain).
The MIC of `Cc1ccc2nc(-c3ccc([N+](=O)[O-])cc3)[nH]c2c1` is reported as 256 µg/mL (broth dilution; ATCC43300 MRSA; drug-resistant strain).
`CC1C(=NOCc2cn(-c3ccccc3)nn2)CC(c2ccccc2)OC1c1ccccc1` (centres unmarked) has an MIC of 25 µg/mL (broth dilution; MTCC96; 24 h).
With `CCCCCCC#Cc1cncc(-c2nnc(Sc3ccc([N+](=O)[O-])cc3[N+](=O)[O-])n2C)c1` the MIC was ≥ 20 µg/mL (MRSA; drug-resistant strain).
The MIC of `CO[C@H]1[C@H](O[C@H]([C@H]2O[C@@H](n3ccc(=O)[nH]c3=O)[C@H](O)[C@@H]2O)[C@H](NCCCNC(=O)[C@@H](NC(=O)[C@@H](NC(=O)N[C@H](C(=O)O)C(C)C)[C@@H]2CCN=C(N)N2)[C@@H](OC(=O)CCCCCCC(C)C)C(C)C)C(=O)O)O[C@H](CN)[C@H]1O` is reported as > 32 µg/mL (NEWMAN).
`O=C(Nc1ccc(Cl)c(C(F)(F)F)c1)N1CCCCC1` gave an MIC of 30 µM (NCTC8325).
`CCOc1ccc(-c2nc3ccc(C)cc3[nH]2)cc1` has an MIC of 256 µg/mL (broth dilution; ATCC43300 MRSA; drug-resistant strain).
For `O=C(CCCCc1ccccc1)CP(=O)(O)O`, the MIC was > 200 µg/mL (ATCC33591 MRSA; drug-resistant strain).
`Cc1ccc2nc(-c3ccc(F)cc3)n(Cc3ccccc3)c2c1` gave an MIC of 64 µg/mL (broth dilution; ATCC43300 MRSA; drug-resistant strain).
`C/C(=C\C(=O)OCCCCCCCCC(=O)O)C[C@@H]1OC[C@H](C[C@@H]2O[C@H]2[C@@H](C)[C@H](C)O)[C@@H](O)[C@H]1O` has an MIC of > 8000 µM (BAA1556 MRSA; drug-resistant strain).
For `COC(=O)c1cc(-c2cccc(NC(=O)Nc3ccccc3OC)c2)on1`, the MIC was > 64 µg/mL (broth dilution; ATCC29213).
`CCN1CCN(C(=O)Cc2ccc(Nc3ncc(F)c(Nc4ccc(C(=O)Nc5ccccc5Cl)cc4)n3)cc2)CC1` has an MIC of > 30 µM (NCTC8325).
For `CCOC(=O)c1cc(-c2cccc(NC(=O)Nc3ccc(Cl)c(Cl)c3)c2)on1`, the MIC was > 64 µg/mL (broth dilution; ATCC29213).
The MIC of `C=CCn1c(-c2ccc([N+](=O)[O-])cc2)nc2ccc(C)cc21` is reported as 64 µg/mL (broth dilution; ATCC43300 MRSA; drug-resistant strain).
For `CNC(=O)c1cc(Oc2ccc(NC(=O)Nc3cccc(C(F)(F)F)c3)cc2)ccn1`, the MIC was > 100 µM (NCTC8325).
`O=C(CCCCCCCCCCOc1ccccc1)NP(=O)(O)O` has an MIC of 100 µg/mL (ATCC33591 MRSA; drug-resistant strain).
For `[H]/N=C(/N)N[C@H]1[C@H](O)[C@@H](O)[C@H](O[C@@H]2O[C@@H](C)[C@](O)(C=O)[C@H]2O[C@@H]2O[C@@H](CO)[C@H](O)[C@@H](O)[C@@H]2NC)[C@@H](N/C(N)=N\[H])[C@@H]1O`, the MIC was 64 µg/mL (USA300).
